Measurements: ChEMBL document CHEMBL1122794, “[(Arylcarbonyl)oxy]propanolamines. 1. Novel beta-blockers with ultrashort duration of action” (J Med Chem, 1984)
Active and inactive are the calls of the source. The rule behind the calls is not given here.

Experiments:
Adrenergic receptor beta [1] = target: T1, Adrenergic receptor beta (Homo sapiens, UniProt P08588+P07550+P13945); assay: In vitro blocking of beta adrenergic receptor in guinea pig trachea; assay type: tissue-based, Cavia porcellus; conditions: target entry is the homologue from another species
Adrenergic receptor beta [2] = target: T1, Adrenergic receptor beta; assay: In Vitro inhibition of the beta adrenergic receptor in guinea pig atria; assay type: tissue-based, Cavia porcellus; conditions: target entry is the homologue from another species
[3] = Selectivity determined by expression 10[pA2(atria) - pA2 (trachea)] in guinea pig; assay type: functional, Cavia porcellus
[4] = Time in which 1/2 of the initial amount disappeared in human blood.; assay type: ADME, organism-based
In short: (§1)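 1 mL of solution containing 50 µg of compound was added to 1 mL of dog or human whole blood, or to 1 mL of 33% (w/v) canine liver homogenate. They were assayed by HPLC on a phenyl column with 60% acetonitrile/40% 0.05 M sodium phosphate (pH 6.6) and UV detection. Half-life was read graphically from concentration versus time.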

[5] = T1/2 in canine blood; assay type: ADME, […], Canis lupus familiaris; conditions: dog; in short: as §1
[6] = t1/2 in canine liver; assay type: ADME, Canis lupus familiaris; conditions: dog
Canis familiaris [7] = species: Canis familiaris; assay: Percent inhibition of isoproterenol induced tachycardia at a dose of 7 microg (3-h infusion period); assay type: functional, Canis lupus familiaris
Canis familiaris [8] = species: Canis familiaris; assay: Time taken for 80% recovery at a dose of 7 microg (3-h infusion period); assay type: functional, organism-based; conditions: Canis lupus familiaris
In short: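 After the infusion ended, the time to 80% recovery of the blockade was recorded as duration of action. The listed dose is the average amount infused per minute over the 3-h period, in µg/(kg min).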

[9] = target: Beta-2 adrenergic receptor (Cavia porcellus) (UniProt Q8K4Z4); assay: In Vitro evaluation for […] selectivity in guinea pig
In short: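 Selectivity index calculated as 10^[pA2(atria) − pA2(trachea)] from pA2 values measured in isolated guinea pig atria and trachea. A minus sign denotes β2 selectivity.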

[10] = Stability at pH 7.4 and 37 degree Celsius (after 18 h); assay type: physicochemical; conditions: buffer
In short: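 Chemical stability was tested in pH 7.4 buffer at 37 °C. The percentage of parent compound remaining after 18 h of incubation was recorded.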

Sequence of Beta-2 adrenergic receptor (Cavia porcellus) (Q8K4Z4 whole entry, looked up): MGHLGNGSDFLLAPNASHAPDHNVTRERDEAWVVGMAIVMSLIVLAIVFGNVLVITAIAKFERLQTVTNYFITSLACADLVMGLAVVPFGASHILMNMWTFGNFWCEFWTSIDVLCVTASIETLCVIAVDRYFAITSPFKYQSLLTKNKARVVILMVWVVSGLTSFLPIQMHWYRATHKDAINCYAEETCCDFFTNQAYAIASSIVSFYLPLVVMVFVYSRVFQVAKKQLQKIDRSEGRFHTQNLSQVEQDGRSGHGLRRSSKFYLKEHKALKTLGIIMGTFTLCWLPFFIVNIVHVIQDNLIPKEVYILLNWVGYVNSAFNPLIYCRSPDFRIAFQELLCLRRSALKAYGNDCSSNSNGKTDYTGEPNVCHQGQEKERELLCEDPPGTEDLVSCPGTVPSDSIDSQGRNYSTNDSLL

Row | Compound | pA2 (Adrenergic receptor beta [1]) | pA2 (Adrenergic receptor beta [2]) | Selectivity [3] | half-life [5] | further results
1 | CC(=O)Nc1ccc(C(=O)OCC(O)CNC(C)C)cc1 (stereo not given) | 5.2 | 5.8 | 4 | – | –
2 | CC(C)NCC(O)COC(=O)c1cccc(F)c1 (stereo not given) | – | – | – | 52 min | half-life [4]: 8 min; half-life [6]: 11 min
3 | CC(C)NCC(O)COC(=O)c1ccc(OCc2ccccc2)cc1 (stereo not given) | – | < 6 | – | – | –
4 | CCC(C)(C)NCC(O)COC(=O)c1ccccc1F (stereo not given) | 7.7 | 6.7 | -5 | 6 min | half-life [6]: 12 min
5 | C=CCOc1ccc(C(=O)OCC(O)CNC(C)(C)C)cc1 (stereo not given) | – | 6 | – | – | –
6 | CC(C)NCC(O)COC(=O)c1cccc(N)c1 (stereo not given) | 6.8 | 6.4 | -2.5 | > 180 min | Inhibition (Canis familiaris [7]): 80%; Recovery time (Canis familiaris [8]): > 60 min; half-life [6]: > 180 min
7 | CC(C)(C)NCC(O)COC(=O)c1cccc(O)c1 (stereo not given) | 7.6 | 7.4 | -2 | 119 min | Inhibition (Canis familiaris [7]): 56%; Recovery time (Canis familiaris [8]): 25 min; half-life [6]: 62 min
8 | CC(C)NCC(O)COC(=O)c1cccc([N+](=O)[O-])c1 (stereo not given) | 7.2 | 6.8 | -2.5 | – | –
9 | O=C(Cc1ccccc1)NCCNCC(O)COC(=O)c1ccccc1F (stereo not given) | – | < 6 | – | – | –
10 | CC(C)(C)NCC(O)COC(=O)c1ccc([N+](=O)[O-])cc1 (stereo not given) | – | 6.1 | – | > 180 min | half-life [4]: 5.5 min; half-life [6]: > 180 min
11 | CC(C)NCC(O)COC(=O)c1ccc(F)cc1 (stereo not given) | 7.3 | 6.6 | -5 | 4 min | half-life [4]: 3.5 min; half-life [6]: 3 min
12 | CC(C)(C)NCC(O)COC(=O)CCc1ccccc1 (stereo not given) | – | < 6 | – | < 2.5 min | half-life [4]: 71 min
13 | COc1ccc(CCNCC(O)COC(=O)c2ccc(N)cc2)cc1OC (stereo not given) | 5.7 | 6.5 | 6 | – | –
14 | CN(C)S(=O)(=O)NCC(C)(C)NCC(O)COC(=O)c1ccccc1F (stereo not given) | 7.5 | 7.4 | 1 | – | –
15 | CC(C)(C)NCC(O)COC(=O)c1cccc(N)c1 (stereo not given) | 7.2 | 6.7 | -3.5 | – | –
16 | Cc1cc([N+](=O)[O-])ccc1C(=O)OCC(O)CNC(C)(C)C (stereo not given) | 7.3 | 6.6 | -5 | – | –
17 | COc1ccc(CCNCC(O)C(=O)Oc2ccccc2)cc1OC (stereo not given) | 5.9 | 5.9 | – | – | Selectivity [9]: 1
18 | COc1ccc(CCNCC(O)COC(=O)c2ccccc2Cl)cc1OC (stereo not given) | 7.5 | 7.8 | 2 | – | remaining at 18 h [10]: 59%
19 | CC(C)(C)NCC(O)COC(=O)C1c2ccccc2-c2ccccc21 (stereo not given) | – | < 6 | – | – | –
20 | Cc1ccccc1C(=O)OCC(O)CNC(C)(C)C (stereo not given) | 7.9 | 7.3 | -4 | > 180 min | half-life [4]: > 180 min; remaining at 18 h [10]: 100%; half-life [6]: > 180 min
21 | CC(C)(C)NCC(O)COC(=O)c1cccc(OCc2ccccc2)c1 (stereo not given) | – | – | – | > 180 min | half-life [6]: > 180 min
22 | CC(C)NCC(O)COC(=O)c1cccc2ccccc12 (stereo not given) | 7 | 6.6 | -2.5 | – | –
23 | COc1ccc(CCNCC(O)COC(=O)c2ccc(CO)cc2)cc1OC (stereo not given) | – | < 5.5 | – | – | –
24 | Cc1cccc(C(=O)OCC(O)CNC(C)(C)C)c1 (stereo not given) | 7.3 | 7 | -2 | – | –
25 | CC(C)(C)NCC(O)COC(=O)c1ccc(OCc2ccccc2)cc1 (stereo not given) | – | 6.2 | – | – | –
26 | CC(C)(C)NCC(O)COC(=O)Cc1ccccc1 (stereo not given) | – | 5.6 | – | 16 min | half-life [4]: 6.3 min
27 | CC(C)(C)NCC(O)COC(=O)C(c1ccccc1)c1ccccc1 (stereo not given) | – | < 5.5 | – | > 180 min | half-life [4]: 120 min

Row | Compound | pA2 (Adrenergic receptor beta [1]) | pA2 (Adrenergic receptor beta [2]) | Selectivity [3] | half-life [5] | further results
28 | Cc1cc(N)ccc1C(=O)OCC(O)CNC(C)(C)C (stereo not given) | 8.4 | 7.8 | -4 | – | –
29 | C#CC(C)(C)NCC(O)COC(=O)c1ccccc1F (stereo not given) | 6.7 | 6.6 | 1 | 12 min | half-life [6]: 7 min
30 | Cc1ccccc1OCC(O)CNC(C)C (stereo not given) | 8.2 | 8.6 | 3 | – | –
31 | COc1ccc(CCNCC(O)C(=O)Oc2ccccc2C)cc1OC (stereo not given) | – | 5.9 | – | – | –
32 | Cc1ccc(C(=O)OCC(O)CNC(C)C)cc1 (stereo not given) | 6.8 | 6.8 | 1 | 67 min | half-life [4]: 6 min; half-life [6]: 10.4 min
33 | CC(C)(C)NCC(O)COC(=O)c1cccc([N+](=O)[O-])c1 (stereo not given) | – | 6.8 | – | 74 min | half-life [6]: > 180 min
34 | C=CCOc1ccccc1C(=O)OCC(O)CNC(C)C (stereo not given) | 6.2 | 6.4 | -2 | – | –
35 | CNCC(O)COC(=O)c1ccc2c(c1)OCO2 (stereo not given) | – | 5.3 | – | – | –
36 | CC(C)(C)NCC(O)COC(=O)C1CCCC1 (stereo not given) | – | 5.3 | – | – | –
37 | COCCOC(=O)NCC(C)(C)NCC(O)COC(=O)c1ccccc1F (stereo not given) | 7.7 | 7.7 | 1 | – | –
38 | CCCOc1ccc(C(=O)OCC(O)CNC(C)(C)C)cc1 (stereo not given) | – | 5.4 | – | – | –
39 | CC(C)(C)NCC(O)COC(=O)c1cccc2ccccc12 (stereo not given) | 7.4 | 6.8 | -4 | > 180 min | half-life [6]: > 180 min
40 | CC(=O)Nc1cccc(C(=O)OCC(O)CNC(C)C)c1 (stereo not given) | 6.4 | 6.1 | -2 | – | –
41 | CC(C)C(=O)NCCNCC(O)COC(=O)c1ccccc1F (stereo not given) | – | 6.1 | – | – | –
42 | CCCOc1cccc(C(=O)OCC(O)CNC(C)C)c1 (stereo not given) | – | 6.6 | – | – | –
43 | COc1ccc(CCNCC(O)COC(=O)c2ccc(C)cc2)cc1OC (stereo not given) | 6 | 6.6 | 4 | – | –
44 | CC(C)(C)NCC(O)COC(=O)c1ccc(N)cc1 (stereo not given) | 7 | 7 | 1 | – | –
45 | CNC(=O)NCC(C)(C)NCC(O)COC(=O)c1ccccc1F (stereo not given) | 8.1 | 6.5 | -39 | 12 min | half-life [6]: 5 min
46 | C=CCOc1cccc(C(=O)OCC(O)CNC(C)C)c1 (stereo not given) | 6.8 | 6.8 | 1 | – | –
47 | CC(C)(C)NCC(O)COC(=O)c1ccncc1 (stereo not given) | – | 5.3 | – | – | –
48 | COc1ccc(CCNCC(O)COC(=O)c2cccc(F)c2)cc1OC (stereo not given) | 6.2 | 6.4 | 2 | – | –
49 | CC(=O)NCC(C)NCC(O)COC(=O)c1ccccc1F (stereo not given) | – | < 6.3 | – | – | –
50 | CC(C)NCC(O)COc1ccccc1 (stereo not given) | 7.4 | 8 | 4 | – | –
51 | COc1ccccc1COC(=O)C(O)CNCCc1ccc(OC)c(OC)c1 (stereo not given) | 5 | – | – | – | pA2 (Adrenergic receptor beta [2]; Cavia porcellus): inactive
52 | Cc1cccc(C(=O)OCC(O)CNC(C)C)c1 (stereo not given) | 7.3 | 6.8 | -3 | – | –
53 | CC(C)(C)NCC(O)COC(=O)CCCc1ccccc1 (stereo not given) | – | 5.3 | – | – | –
